Assay results as given in PubChem BioAssay.
Activity calls are given as the source filed them. Unless noted, the rule behind the calls is not given here.

Assays:
[1] = target: Pantothenate synthetase (Mycobacterium tuberculosis (strain ATCC 25618 / H37Rv)) (UniProt P9WIL5); assay: Recombinant Mtb pantothenate synthetase (PanC) inhibitors, coupled enzyme, confirmatory (AID 375); details: coupled enzyme assay; at 10 µM, stronger effect = higher value;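 note: 0% = full reaction with vehicle and 100% = no enzyme background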
[2] = SK-BR-3 cell growth inhibitors, pilot screen, 24 h, human (AID 572;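 active = viability at or below 10% of carrier control in both of two separate runs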;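 note: compound exposure lasted between 18 and 24 h rather than exactly 24 h; 100% = carrier-treated control wells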); details: SK-BR-3 viability, CellTiter-Glo luminescence, at 10 µM, stronger effect = lower value
[3] = HUVEC growth inhibition – cell-based, human, primary screen (AID 575;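 active = viability at or below 30% in both replicate assays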;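 note: 100% = median of untreated cell wells with 0.1% DMSO on each plate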); details: HUVEC proliferation, CellTiter-Glo luminescence, 72 h; at 10 µM; stronger effect = lower value
Summary of the method: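 Test system: HUVEC primary cells. Quantity: 1250 endothelial cells in each well. Dosing: single-point 10 µM, DMSO 0.1% final. Incubation: 72 h treatment at 37 °C. Measured by: CTG luminescence. Control set: DMSO cell controls and MePR drug controls. Plate: collagen-coated 384-well format.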

[4] = growth inhibitors of H69AR lung tumor, primary screen, human, duplicate replicates (AID 580;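 active = viability at or under a set limit in both replicates, limit being median viability minus 3 SD, cut at about 48% in these data, passing the limit was not always enough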;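 note: 100% = mean luminescence of untreated wells and 0% = no signal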); details: H69AR lung tumor cells viability, ATP luminescence, 72 h; at 10 µM; stronger effect = lower value
[5] = reversal of MRP1-mediated doxorubicin resistance, pilot screen, H69AR cells, doxorubicin co-treatment (AID 601;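 active = viability loss from added drug above about 55%, and viability with drug at most 40%, in both replicates, limit read from the data, passing the limit was not always enough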); details: CellTiter-Glo, 72 h, at 10 µM; for differential viability (reversal): stronger effect = higher value
[6] = 384-well plate pilot, post-Golgi transport modulator project, inhibition of yeast transport mutant growth (AID 636; in the data active = inhibition above about 31%); details: absorbance 615 nm, about 18 h, stronger effect = higher value
[7] = growth suppression of yeast trafficking mutant, preliminary HTS, modulators of trafficking downstream of Golgi apparatus project, 1536-format plate, OD 615 nm (AID 637; in the data active = inhibition above about 30%); details: yeast transport mutant growth, absorbance 615 nm, 18 h; stronger effect = higher value
[8] = H69AR cells + 2 uM doxorubicin, measured here: viability with 2 uM doxorubicin, stronger effect = lower value
[9] = H69AR cells, compound alone cytotoxicity

Pantothenate synthetase (Mycobacterium tuberculosis (strain ATCC 25618 / H37Rv)), sequence (P9WIL5 whole entry, looked up): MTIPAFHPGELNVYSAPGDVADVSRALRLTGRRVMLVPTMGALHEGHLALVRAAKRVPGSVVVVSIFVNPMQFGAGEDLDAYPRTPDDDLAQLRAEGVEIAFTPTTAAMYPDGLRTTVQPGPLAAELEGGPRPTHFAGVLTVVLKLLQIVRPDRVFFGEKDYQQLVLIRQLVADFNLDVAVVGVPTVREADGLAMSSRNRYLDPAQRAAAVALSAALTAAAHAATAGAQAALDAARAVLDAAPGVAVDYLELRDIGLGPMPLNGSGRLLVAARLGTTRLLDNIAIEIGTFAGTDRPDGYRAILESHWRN

SMILES | inhibition [1] | viability [2] | viability [3] | viability [4] | differential viability (reversal) ([5]; H69AR cells + 2 uM doxorubicin) | viability [5, 8] [%] | viability [5, 9] [%] | inhibition [6] | inhibition [7]
O=C(Cn1ncc2c3ccccc3n(Cc3ccc(F)cc3)c2c1=O)N1CCC2(CC1)OCCO2 | 7% (inactive) | 86% (inactive) | 96% (inactive) | 89.2% (inactive) | -9.23% (inactive) | 98.4 | 89.2 | -5.41% (inactive) | -2.55% (inactive)
CCOC(=O)C1=C(N)OC(C)=C(C(=O)OCCOC)C12C(=O)Nc1ccccc12 (centres undefined) | 5% (inactive) | 85% (inactive) | 92% (inactive) | 98.2% (inactive) | -9.01% (inactive) | 107 | 98.2 | -4.52% (inactive) | 1.64% (inactive)
CC(=NCCCN1CCOCC1)c1c(O)n(-c2ccccc2C)c(=O)[nH]c1=O | 0% (inactive) | 100% (inactive) | 91.3% (inactive) | 92.2% (inactive) | 5.16% (inactive) | 87 | 92.2 | -0.14% (inactive) | -5% (inactive)
CC(C)(C)P(=O)(c1ccncc1)N1CCCC1 (centres undefined) | 4% (inactive) | 111% (inactive) | 105% (inactive) | 92.8% (inactive) | -5.79% (inactive) | 98.6 | 92.8 | -7.3% (inactive) | -2.18% (inactive)
CN1C(=O)CN=C(c2ccc(Cl)cc2)c2cc(Cl)ccc21 | 0% (inactive) | 84% (inactive) | 61.8% (inactive) | 84.8% (inactive) | 0.31% (inactive) | 84.5 | 84.8 | 0.39% (inactive) | 4.17% (inactive)
C#CCN(C)C(C)Cc1ccccc1 (centres undefined) | 5% (inactive) | 115% (inactive) | 88.3% (inactive) | 99.3% (inactive) | -5.18% (inactive) | 104 | 99.3 | -0.26% (inactive) | 2.33% (inactive)
CCCC(C)(COC(N)=O)COC(=O)NC(C)C (centres undefined) | 0% (inactive) | 88% (inactive) | 86.4% (inactive) | 100% (inactive) | -3.16% (inactive) | 103 | 100 | -1.69% (inactive) | 4.17% (inactive)
CC1=NOC2(C)Nc3ncnn3C(c3ccccc3)C12 (centres undefined) | 0% (inactive) | 118% (inactive) | 93% (inactive) | 94.5% (inactive) | -3.04% (inactive) | 97.5 | 94.5 | -6.03% (inactive) | 7.9% (inactive)
COC(=O)C1C2c3ccccc3OC1(C)N=c1s/c(=C/c3cnn(C)c3C)c(=O)n12 (centres undefined) | 7% (inactive) | 98% (inactive) | 83.4% (inactive) | 91.8% (inactive) | 2.92% (inactive) | 88.8 | 91.8 | -0.81% (inactive) | 8.18% (inactive)
COc1ccc(Cc2nccc3cc(OC)c(OC)cc23)cc1OC | 0% (inactive) | 88% (inactive) | 78.6% (inactive) | 81.7% (inactive) | -0.28% (inactive) | 82 | 81.7 | 0.39% (inactive) | -2.5% (inactive)
O=C(C1CCCN(c2nnc(-n3cccc3)s2)C1)N1CCC2(CC1)OCCO2 (centres undefined) | 0% (inactive) | 83% (inactive) | 109% (inactive) | 94.3% (inactive) | 12.8% (inactive) | 81.6 | 94.3 | -7.33% (inactive) | -5.09% (inactive)
NCC(CC(=O)O)c1ccc(Cl)cc1 (centres undefined) | 0% (inactive) | 83% (inactive) | 78.3% (inactive) | 106% (inactive) | -1.38% (inactive) | 107 | 106 | -1.43% (inactive) | 4.67% (inactive)
CN1CCN(c2c[nH]c(=O)[nH]c2=O)CC1 | 0% (inactive) | 110% (inactive) | 90.6% (inactive) | 96.7% (inactive) | 5.06% (inactive) | 91.6 | 96.7 | -7.53% (inactive) | -6.29% (inactive)
CNCC(O)c1ccc(O)cc1 (centres undefined) | 0% (inactive) | 120% (inactive) | 95.6% (inactive) | 102% (inactive) | 15.7% (inactive) | 85.9 | 102 | -1.82% (inactive) | 8.83% (inactive)
C[C@H]1OC[C@@H](C[N+](C)(C)C)O1 | 0% (inactive) | 103% (inactive) | 99.6% (inactive) | 106% (inactive) | 7.41% (inactive) | 98.6 | 106 | -1.43% (inactive) | 4.67% (inactive)
CN(C)CCc1nc2ccccc2c(=O)n1-c1ccccc1 | 0% (inactive) | 107% (inactive) | 92.1% (inactive) | 90.6% (inactive) | -1.03% (inactive) | 91.6 | 90.6 | -2.08% (inactive) | -4.43% (inactive)
